What was measured:
[1] = biological target: T1, P2Y purinoceptor 12 (Homo sapiens, UniProt Q9H244); test: Ratio of compound IC50 to thienopyrimidine IC50 for P2Y12 receptor in human platelet rich plasma assessed as inhibition of ADP-induced platelet aggregation by light transmission aggregometry
How it was run: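 Human platelet-rich plasma was pre-incubated 5 min at 37 °C with compound across seven concentrations (10 down to 0.156). Aggregation was started with ADP (20, final) and followed by light transmission at 626 nm for 15 min at 37 °C. Duplicate concentration-response data were read at the 15-min end-point. IC50 was divided by the IC50 of the thienopyrimidine reference run on the same plate.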

[2] = biological target: T1, P2Y purinoceptor 12; test: Ratio of compound IC50 to AZD-6140 IC50 for P2Y12 receptor in human platelet rich plasma assessed as inhibition of ADP-induced platelet aggregation by light transmission aggregometry
How it was run: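 Human platelet-rich plasma was pre-incubated 5 min at 37 °C with compound across seven concentrations (10 down to 0.156). Aggregation was started with ADP (20, final) and followed by light transmission at 626 nm for 15 min at 37 °C. Duplicate concentration-response data were read at the 15-min end-point. IC50 was divided by the IC50 of AZD-6140 run on the same plate.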

[3] = biological target: T1, P2Y purinoceptor 12; test: Binding affinity at human recombinant P2Y12 receptor expressed in CHO cells by radioligand binding assay; assay type: cell-based
How it was run: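 Washed membranes from CHO cells transfected with synthetic human P2Y12 gene. Compounds as 7-point threefold dilutions, triplicate, 1 h at room temperature. Nonspecific binding defined with 300 nM 2-MeSADP. Filtered, washed with ice-cold Tris pH 7.4. Single-site fit; IC50 converted to Ki by Cheng–Prusoff, geometric mean of n≥2.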

[4] = Selectivity for human P2Y12 receptor over P2Y1
[5] = Selectivity for human P2Y12 receptor over P2Y13

T1 sequence (Q9H244 whole entry): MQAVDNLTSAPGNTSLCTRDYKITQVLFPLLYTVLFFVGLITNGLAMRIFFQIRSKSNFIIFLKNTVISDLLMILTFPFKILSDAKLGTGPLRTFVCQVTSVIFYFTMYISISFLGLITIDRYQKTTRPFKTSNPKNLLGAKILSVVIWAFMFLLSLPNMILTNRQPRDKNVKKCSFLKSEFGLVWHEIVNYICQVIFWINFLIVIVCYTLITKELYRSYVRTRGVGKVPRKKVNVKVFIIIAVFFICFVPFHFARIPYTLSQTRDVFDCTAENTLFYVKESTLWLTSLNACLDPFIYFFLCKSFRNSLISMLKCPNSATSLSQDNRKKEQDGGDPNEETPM

Structure (SMILES)	Ratio IC50 [1]	Ratio IC50 [2]	Ki [3]	fold change (FC) [4]	fold change (FC) [5]
CCCCCOC(=O)N1CCN(C(=O)[C@H](CCC(=O)O)NC(=O)c2nc(-c3ccccc3)cc(N3CCC(CNC)CC3)n2)CC1	0.4	1	11 nM	> 340	> 340
CCCCOC(=O)N1CCN(C(=O)[C@H](CCC(=O)O)NC(=O)c2cc(OCC3CCN(C)CC3)nc(-c3ccccc3)n2)CC1	0.9	3.7	15 nM	> 340	> 340
CCCCCOC(=O)N1CCN(C(=O)[C@H](CCC(=O)O)NC(=O)c2cc(N3CCC(C)CC3)nc(-c3ccccc3)n2)CC1	–	–	7.5 nM	> 340	> 340
CCCCCOC(=O)N1CCN(C(=O)[C@H](CCC(=O)O)NC(=O)c2nc(-c3ccccc3)cc(N3CCOCC3)n2)CC1	–	–	11 nM	> 340	> 340
CCCCCOC(=O)N1CCN(C(=O)[C@H](CCC(=O)O)NC(=O)c2nc(NCCCN(C)C)cc(-c3ccccc3)n2)CC1	–	–	38 nM	> 340	> 340
CCCCCOC(=O)N1CCN(C(=O)[C@H](CCC(=O)O)NC(=O)c2nc(NCC3CCNC3)cc(-c3ccccc3)n2)CC1 (stereo not given in full)	–	–	19 nM	> 340	> 340
CCCCCOC(=O)N1CCN(C(=O)[C@H](CCC(=O)O)NC(=O)c2nc(-c3ccccc3)cc(N3CCC(N)CC3)n2)CC1	0.6	3.1	8.4 nM	> 340	> 340
CCCCCOC(=O)N1CCN(C(=O)[C@H](CCC(=O)O)NC(=O)c2nc(-c3ccccc3)cc(N3CCN(C(=O)N(C)C)CC3)n2)CC1	–	–	14 nM	> 340	> 340
CCCCCOC(=O)N1CCN(C(=O)[C@H](CCC(=O)O)NC(=O)c2nc(NC3CCN(C(C)C)CC3)cc(-c3ccccc3)n2)CC1	–	–	35 nM	> 340	> 340
CCCCOC(=O)N1CCN(C(=O)[C@H](CCC(=O)O)NC(=O)c2cc(OCCN(CC)CC)nc(-c3ccccc3)n2)CC1	1.1	4.3	72 nM	> 340	> 340
CCCCCOC(=O)N1CCN(C(=O)[C@H](CCC(=O)O)NC(=O)c2nc(-c3ccccc3)cc(N3CCC(OCCO)CC3)n2)CC1	–	–	10 nM	> 340	> 340
CCCCCOC(=O)N1CCN(C(=O)[C@H](CCC(=O)O)NC(=O)c2nc(-c3ccccc3)cc(N3CCC(CCOC)CC3)n2)CC1	–	–	8.4 nM	> 340	> 340
CCCCCOC(=O)N1CCN(C(=O)[C@H](CCC(=O)O)NC(=O)c2nc(-c3ccccc3)cc(N3CCC(COCCOC)CC3)n2)CC1	–	–	8.1 nM	> 340	> 340
CCCCCOC(=O)N1CCN(C(=O)[C@H](CCC(=O)O)NC(=O)c2nc(OCCN(CC)CC)cc(-c3ccccc3)n2)CC1	–	–	184 nM	> 340	> 340
CCCCOC(=O)N1CCN(C(=O)[C@H](CCC(=O)O)NC(=O)c2cc(OC(CC)C(=O)N(CC)CC)nc(-c3ccccc3)n2)CC1 (stereo not given in full)	–	–	123 nM	> 340	> 340

Other lines, results leading:

Ratio IC50 [1]	Ratio IC50 [2]	Ki [3]	fold change (FC) [4]	fold change (FC) [5]	Structure (SMILES)
0.6	3.3	3.1 nM	> 340	> 340	CCCCCOC(=O)N1CCN(C(=O)[C@H](CCC(=O)O)NC(=O)c2cc(N3CCC(CC(=O)N(CC)CC)CC3)nc(-c3ccccc3)n2)CC1
1.4	8.3	2.8 nM	> 340	> 340	CCCCCOC(=O)N1CCN(C(=O)[C@H](CCC(=O)O)NC(=O)c2cc(OCCCN3CCOCC3)nc(-c3ccccc3)n2)CC1
0.1	0.3	2.5 nM	> 340	> 340	CCCCCOC(=O)N1CCN(C(=O)[C@H](CCC(=O)O)NC(=O)c2cc(N3CCC(C(=O)N(C)C)CC3)nc(-c3ccccc3)n2)CC1
0.4	1.9	3.5 nM	> 340	> 340	CCCCCOC(=O)N1CCN(C(=O)[C@H](CCC(=O)O)NC(=O)c2nc(-c3ccccc3)cc(N3CCC(C(N)=O)CC3)n2)CC1
1.2	5.3	7.1 nM	> 340	> 340	CCCCCOC(=O)N1CCN(C(=O)[C@H](CCC(=O)O)NC(=O)c2nc(-c3ccccc3)cc(N3CCC(OCCOC)CC3)n2)CC1
0.2	0.8	0.61 nM	> 340	> 340	CCCCCOC(=O)N1CCN(C(=O)[C@H](CCC(=O)O)NC(=O)c2cc(N3CCC(CN(CC)CC)CC3)nc(-c3ccccc3)n2)CC1
0.8	3.5	6.8 nM	> 340	> 340	CCCCCOC(=O)N1CCN(C(=O)[C@H](CCC(=O)O)NC(=O)c2nc(-c3ccccc3)cc(N3CCN(CC(=O)N(C)C)CC3)n2)CC1
1.2	8.8	1.2 nM	> 340	> 340	CCCCCOC(=O)N1CCN(C(=O)[C@H](CCC(=O)O)NC(=O)c2cc(OCCOC)nc(-c3ccccc3)n2)CC1
0.2	1.1	1.3 nM	> 340	> 340	CCCCOC(=O)N1CCN(C(=O)[C@H](CCC(=O)O)NC(=O)c2cc(N3CCC(N4CCOCC4)CC3)nc(-c3ccccc3)n2)CC1
0.5	2.2	1.2 nM	> 340	> 340	CCCCCOC(=O)N1CCN(C(=O)[C@H](CCC(=O)O)NC(=O)c2cc(NCCOC)nc(-c3ccccc3)n2)CC1
0.1	0.7	2.2 nM	> 340	> 340	CCCCCOC(=O)N1CCN(C(=O)[C@H](CCC(=O)O)NC(=O)c2cc(N3CCC(CNCC)CC3)nc(-c3ccccc3)n2)CC1
0.4	2.4	7.4 nM	> 340	> 340	CCCCCOC(=O)N1CCN(C(=O)[C@H](CCC(=O)O)NC(=O)c2nc(-c3ccccc3)cc(N3CCC(N4CCCC4)CC3)n2)CC1
0.2	0.8	1.2 nM	> 340	> 340	CCCCCOC(=O)N1CCN(C(=O)[C@H](CCC(=O)O)NC(=O)c2cc(N3CCN(C(N)=O)CC3)nc(-c3ccccc3)n2)CC1
–	–	7.4 nM	> 340	> 340	CCCCCOC(=O)N1CCN(C(=O)[C@H](CCC(=O)O)NC(=O)c2nc(-c3ccccc3)cc(N3CCC(OC)CC3)n2)CC1
–	–	1.2 nM	> 340	> 340	CCCCCOC(=O)N1CCN(C(=O)[C@H](CCC(=O)O)NC(=O)c2nc(OCCOC)cc(-c3ccccc3)n2)CC1
–	–	5.2 nM	> 340	> 340	CCCCCOC(=O)N1CCN(C(=O)[C@H](CCC(=O)O)NC(=O)c2nc(NCCOC)cc(-c3ccccc3)n2)CC1
0.2	0.8	1.7 nM	–	–	CCCCOC(=O)N1CCN(C(=O)[C@H](CCC(=O)O)NC(=O)c2cc(N3CCC(N4CCCC4)CC3)nc(-c3ccccc3)n2)CC1
